Assay results published in ChEMBL document CHEMBL1914406, “Inhibitory effect of novel 5-O-acyl juglones on mammalian DNA polymerase activity, cancer cell growth and inflammatory response” (Bioorg Med Chem, 2011).
Calls of active or inactive are those of the source. The calls are words filed in the database; no cut-off is given here.

How the values were obtained:
[1] = biological target: DNA polymerase I, thermostable (Thermus aquaticus, UniProt P19821); experiment: Inhibition of Taq polymerase using poly(dA)/oligo(dT)18 (A/T = 2/1) and dTTP as the DNA template-primer and nucleotide substrate at 74 degree C after 60 mins
Chain of DNA polymerase I, thermostable (P19821 whole entry): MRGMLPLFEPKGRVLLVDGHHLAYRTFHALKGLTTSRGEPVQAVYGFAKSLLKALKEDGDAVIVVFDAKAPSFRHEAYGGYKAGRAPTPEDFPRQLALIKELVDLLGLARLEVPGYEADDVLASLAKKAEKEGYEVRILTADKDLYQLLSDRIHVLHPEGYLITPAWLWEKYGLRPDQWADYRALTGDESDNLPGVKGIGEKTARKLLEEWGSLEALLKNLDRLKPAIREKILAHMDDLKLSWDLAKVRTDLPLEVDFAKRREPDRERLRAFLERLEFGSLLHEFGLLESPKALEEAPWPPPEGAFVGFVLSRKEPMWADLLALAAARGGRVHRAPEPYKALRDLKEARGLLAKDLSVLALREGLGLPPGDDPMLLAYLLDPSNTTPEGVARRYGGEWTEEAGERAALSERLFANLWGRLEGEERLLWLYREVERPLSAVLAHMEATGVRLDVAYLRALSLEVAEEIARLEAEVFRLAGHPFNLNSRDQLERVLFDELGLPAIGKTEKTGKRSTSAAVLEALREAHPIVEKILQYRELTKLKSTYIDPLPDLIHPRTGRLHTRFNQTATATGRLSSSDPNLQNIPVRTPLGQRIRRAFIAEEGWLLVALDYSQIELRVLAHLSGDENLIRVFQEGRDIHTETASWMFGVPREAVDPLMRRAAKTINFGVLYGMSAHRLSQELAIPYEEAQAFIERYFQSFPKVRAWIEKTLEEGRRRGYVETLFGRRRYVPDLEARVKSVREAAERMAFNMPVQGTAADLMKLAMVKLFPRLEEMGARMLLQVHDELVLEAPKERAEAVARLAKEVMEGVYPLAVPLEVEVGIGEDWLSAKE
Procedure, shortened: (§1)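 Compound in DMSO, sonicated 30 s. Premixed 0 °C, 10 min with enzyme (0.05 units) in 50 mM Tris-HCl pH 7.5, 1 mM DTT, 50% glycerol, 0.1 mM EDTA, then added to standard reaction mixture. Template-primers: poly(dA)/oligo(dT)18 (2/1) for pols, oligo(dT)18 for TdT, poly(rA)/oligo(dT)18 for HIV-1 RT, with [3H]dTTP. 60 min at 37 °C (Taq 74 °C). Activity relative to no-inhibitor control; mean ± SE of three experiments.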

[2] = biological target: T1, DNA polymerase kappa (Homo sapiens) (UniProt Q9UBT6); experiment: Inhibition of C-terminal His6-tagged human DNA polymerase kappa (amino acids 1 to 560) using bovine deoxyribonuclease 1-treated DNA and dNTP as the DNA template-primer and nucleotide substrate at 10 uM after 60 mins
T1 sequence (whole entry): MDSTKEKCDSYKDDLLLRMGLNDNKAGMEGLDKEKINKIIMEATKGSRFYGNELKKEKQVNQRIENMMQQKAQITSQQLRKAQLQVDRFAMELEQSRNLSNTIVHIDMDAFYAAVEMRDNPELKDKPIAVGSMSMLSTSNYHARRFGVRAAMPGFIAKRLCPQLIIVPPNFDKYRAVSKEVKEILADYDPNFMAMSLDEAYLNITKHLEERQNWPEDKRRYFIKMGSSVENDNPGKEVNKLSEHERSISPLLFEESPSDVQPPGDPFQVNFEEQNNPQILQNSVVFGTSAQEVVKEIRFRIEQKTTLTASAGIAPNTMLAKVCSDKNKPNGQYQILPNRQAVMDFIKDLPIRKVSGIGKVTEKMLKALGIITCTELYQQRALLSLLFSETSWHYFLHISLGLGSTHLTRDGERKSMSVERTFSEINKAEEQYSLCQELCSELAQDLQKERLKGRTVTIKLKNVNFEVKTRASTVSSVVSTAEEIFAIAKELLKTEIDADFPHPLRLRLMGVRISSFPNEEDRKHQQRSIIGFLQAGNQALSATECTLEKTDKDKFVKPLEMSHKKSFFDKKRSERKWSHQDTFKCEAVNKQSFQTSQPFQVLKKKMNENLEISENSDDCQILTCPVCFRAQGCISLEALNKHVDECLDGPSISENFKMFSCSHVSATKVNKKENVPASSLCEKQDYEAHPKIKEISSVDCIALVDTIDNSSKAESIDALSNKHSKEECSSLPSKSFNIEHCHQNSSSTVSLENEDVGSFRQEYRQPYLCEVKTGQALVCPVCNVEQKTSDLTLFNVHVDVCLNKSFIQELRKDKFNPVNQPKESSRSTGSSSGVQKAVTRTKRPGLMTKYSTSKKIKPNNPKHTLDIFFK

[3] = biological target: T1, DNA polymerase kappa (Homo sapiens); experiment: Inhibition of C-terminal His6-tagged human DNA polymerase kappa (amino acids 1 to 560) using poly(dA)/oligo(dT)18 (A/T = 2/1) and dTTP as the DNA template-primer and nucleotide substrate at 10 uM after 60 mins
Homo sapiens = species: Homo sapiens; experiment: Inhibition of histidine-tagged human DNA polymerase gamma using poly(dA)/oligo(dT)18 (A/T = 2/1) and dTTP as the DNA template-primer and nucleotide substrate at 10 uM after 60 mins; procedure, shortened: as §1
[4] = biological target: T2, DNA polymerase lambda (Homo sapiens) (UniProt Q9UGP5); experiment: Inhibition of recombinant His-tagged human DNA polymerase lambda using poly(dA)/oligo(dT)18 (A/T = 2/1) and dTTP as the DNA template-primer and nucleotide substrate at 10 uM after 60 mins; procedure, shortened: as §1
T2 sequence (whole entry): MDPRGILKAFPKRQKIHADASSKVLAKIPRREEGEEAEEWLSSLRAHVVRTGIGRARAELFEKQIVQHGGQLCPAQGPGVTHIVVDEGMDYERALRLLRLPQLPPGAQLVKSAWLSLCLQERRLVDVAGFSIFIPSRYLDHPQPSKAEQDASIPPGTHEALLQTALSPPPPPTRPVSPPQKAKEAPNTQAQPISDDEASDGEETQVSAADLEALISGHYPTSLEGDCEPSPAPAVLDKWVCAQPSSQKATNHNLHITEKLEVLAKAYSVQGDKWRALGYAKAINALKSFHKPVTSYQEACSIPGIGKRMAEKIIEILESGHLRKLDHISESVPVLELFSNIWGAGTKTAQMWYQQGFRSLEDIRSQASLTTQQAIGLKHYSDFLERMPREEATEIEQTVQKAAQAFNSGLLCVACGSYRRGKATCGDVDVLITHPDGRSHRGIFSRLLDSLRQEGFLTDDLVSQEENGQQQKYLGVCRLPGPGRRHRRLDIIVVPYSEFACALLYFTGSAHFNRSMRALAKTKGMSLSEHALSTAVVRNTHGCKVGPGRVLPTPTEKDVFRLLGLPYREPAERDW

[5] = Cytotoxicity against mouse RAW264.7 cells; type: cell-based; settings: read-out: LD50 (the source's name)
RAW264.7 = experiment: Cytotoxicity against mouse RAW264.7 cells at 5 uM; type: cell-based; settings: raw264.7, 5 µM
Nucleic Acid = experiment: Binding affinity to DNA assessed as thermal transition of DNA relative to control; type: nucleic-acid assay
Bos taurus = species: Bos taurus; experiment: Inhibition of calf DNA polymerase alpha using poly(dA)/oligo(dT)18 (A/T = 2/1) and dTTP as the DNA template-primer and nucleotide substrate at 10 uM after 60 mins; procedure, shortened: as §1
DNA polymerase beta = DNA polymerase beta (Rattus norvegicus, UniProt P06766); experiment: Inhibition of rat pol beta using poly(dA)/oligo(dT)18 (A/T = 2/1) and dTTP as the DNA template-primer and nucleotide substrate after 60 mins; procedure, shortened: as §1
HCT-116 [6] = experiment: Cytotoxicity against human HCT116 cells by WST-1 assay relative to aphidicolin; type: functional, cell-based
HCT-116 [7] = experiment: Cytotoxicity against human HCT116 cells by WST-1 assay; type: functional, cell-based
Procedure, shortened: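 HCT116 colon carcinoma cells (ATCC) grown in McCoy's 5A with 10% FBS, penicillin and streptomycin, 37 °C, 5% CO2. Plated at 1 × 10⁴ cells/well together with compound, which was diluted from a 10 mM DMSO stock into medium (final 0.5% DMSO). Incubated 24 h. Viability read by WST-1, expressed relative to untreated cells.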

[8] = Inhibition of human DNA polymerase delta using poly(dA)/oligo(dT)18 (A/T = 2/1) and dTTP as the DNA template-primer and nucleotide substrate after 60 mins; procedure, shortened: as §1
HCT-116 [9] = experiment: Cytotoxicity against human HCT116 cells by WST-1 assay relative to etoposide; type: functional, cell-based

Row | SMILES | IC50 [1] [µM] | inhibition [2] | inhibition [3] | inhibition (Homo sapiens) | inhibition [4] | CC50 [5] [µM] | Activity (RAW264.7) | Activity (Nucleic Acid) | inhibition (Bos taurus) | IC50 (DNA polymerase beta) [µM] | Activity (HCT-116 [6]) | Activity (HCT-116 [7]) | IC50 [8] [µM] | Activity (HCT-116 [9])
1 | CCCCCCCCCCCC(=O)Oc1cccc2c1C(=O)C=CC2=O | > 100 | Active | Active | Active | Active | > 10 | Non-toxic | inactive | Active | 7.6 |  |  |  | 
2 | CCCCCCCC/C=C\CCCCCCCC(=O)Oc1cccc2c1C(=O)C=CC2=O | > 100 | Active | Active | Active | Active | > 10 | Non-toxic | inactive | Active | 11.5 | Active | Active | 0.74 | Active
